High-throughput results as filed in PubChem BioAssay.
This is a sample that favours compounds with a hit; in the whole collection about 1.9% have one here.
UHRF1 MBD2 ctr = UHRF1 methyl-DNA binding inhibition; Q96T88; AID 687016; hit rate 0.75% among 370,000; UHRF1 binding to methylated oligo, TR-FRET; inhibition, % at 4.4 µM; in the data active = inhibition above about 21%;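 also: UHRF1 SRA domain binding a hemimethylated CpG hairpin DNA probe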
Rin1 Abl inh = human Rin1-Abl interaction inhibition. TR-FRET Rin1/Abl binding, biochemical. inhibition, % at 7.35 µM. P00519+Q13671. AID 588664. hit rate 0.4% among 360,000; in the data active = inhibition above about 5%, passing the limit was not always enough
Target sequence (P00519 whole entry, looked up): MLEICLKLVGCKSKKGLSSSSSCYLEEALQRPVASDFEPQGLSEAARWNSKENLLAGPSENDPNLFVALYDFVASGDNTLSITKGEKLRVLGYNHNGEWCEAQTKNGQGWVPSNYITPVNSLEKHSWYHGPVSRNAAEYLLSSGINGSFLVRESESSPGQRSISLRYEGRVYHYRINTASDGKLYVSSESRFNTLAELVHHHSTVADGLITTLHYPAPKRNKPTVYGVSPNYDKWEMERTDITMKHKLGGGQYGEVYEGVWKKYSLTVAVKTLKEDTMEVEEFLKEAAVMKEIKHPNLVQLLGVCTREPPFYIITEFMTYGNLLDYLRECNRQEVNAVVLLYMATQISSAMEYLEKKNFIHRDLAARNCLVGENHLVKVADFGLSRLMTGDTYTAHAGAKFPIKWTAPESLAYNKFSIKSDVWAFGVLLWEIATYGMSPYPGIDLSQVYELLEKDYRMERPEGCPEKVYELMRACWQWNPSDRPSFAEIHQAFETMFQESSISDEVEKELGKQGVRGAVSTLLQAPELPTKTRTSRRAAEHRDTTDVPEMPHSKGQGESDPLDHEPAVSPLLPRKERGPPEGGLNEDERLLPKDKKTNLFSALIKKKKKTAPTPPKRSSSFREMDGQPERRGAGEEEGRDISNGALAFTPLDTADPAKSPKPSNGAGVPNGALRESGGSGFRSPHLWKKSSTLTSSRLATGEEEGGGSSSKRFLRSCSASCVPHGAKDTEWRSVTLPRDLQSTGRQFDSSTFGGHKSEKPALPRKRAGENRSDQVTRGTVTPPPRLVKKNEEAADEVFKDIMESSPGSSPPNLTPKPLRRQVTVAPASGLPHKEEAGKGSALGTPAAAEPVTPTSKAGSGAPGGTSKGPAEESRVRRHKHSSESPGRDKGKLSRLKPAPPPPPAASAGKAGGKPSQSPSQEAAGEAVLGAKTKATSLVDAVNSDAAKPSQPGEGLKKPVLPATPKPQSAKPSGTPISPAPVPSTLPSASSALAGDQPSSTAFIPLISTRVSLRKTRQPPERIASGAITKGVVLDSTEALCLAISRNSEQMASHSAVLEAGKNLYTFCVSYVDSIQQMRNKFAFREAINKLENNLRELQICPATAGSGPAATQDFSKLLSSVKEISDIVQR
Target sequence (Q13671 whole entry, looked up): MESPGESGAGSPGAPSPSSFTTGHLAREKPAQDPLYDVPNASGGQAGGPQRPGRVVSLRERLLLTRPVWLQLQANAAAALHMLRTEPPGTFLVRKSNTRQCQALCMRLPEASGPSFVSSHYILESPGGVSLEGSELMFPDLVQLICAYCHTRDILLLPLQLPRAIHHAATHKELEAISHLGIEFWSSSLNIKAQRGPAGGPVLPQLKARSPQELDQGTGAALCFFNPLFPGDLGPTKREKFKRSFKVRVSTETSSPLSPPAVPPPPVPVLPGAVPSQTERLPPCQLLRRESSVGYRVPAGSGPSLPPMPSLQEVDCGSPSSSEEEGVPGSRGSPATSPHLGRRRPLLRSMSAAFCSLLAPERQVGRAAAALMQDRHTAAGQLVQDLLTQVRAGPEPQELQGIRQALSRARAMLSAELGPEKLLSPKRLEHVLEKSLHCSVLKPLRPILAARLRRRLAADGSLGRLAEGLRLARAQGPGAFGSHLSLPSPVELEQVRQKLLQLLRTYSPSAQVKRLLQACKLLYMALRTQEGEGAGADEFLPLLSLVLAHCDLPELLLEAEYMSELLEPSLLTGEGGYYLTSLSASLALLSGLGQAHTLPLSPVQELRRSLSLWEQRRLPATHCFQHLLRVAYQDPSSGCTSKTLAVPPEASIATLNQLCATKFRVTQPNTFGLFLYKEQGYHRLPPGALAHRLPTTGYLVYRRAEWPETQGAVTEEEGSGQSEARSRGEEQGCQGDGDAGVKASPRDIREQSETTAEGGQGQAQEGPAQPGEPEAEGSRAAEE
MBD2 inh = blocks human MBD2 binding to methylated DNA | Q9UBB5 | TR-FRET, MBD2 binding to methylated oligonucleotide | inhibition, % at 4.4 µM | hit rate 0.31% among 370,000 | AID 686964; in the data active = inhibition above about 13%
TDP2 inh = TDP2 (human) inhibition, absorbance primary screen; O95551; inhibition, % at 12.8 µM; hit rate 0.34% among 370,000; recombinant TDP2, T5PNP hydrolysis, p-nitrophenol absorbance 415 nm;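 active = inhibition above the mean of all tested compounds plus 3 SD, set per campaign, cut at about 25% in these data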
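test system = human TDP2 enzyme | input = TDP2 enzyme at 120 nM final | medium = 50 mM Tris-HCl pH 7.5 with Mg2+, KCl, DTT, BSA | also added = T5PNP substrate, 5 mM | times = 2 h at 37 °C | technique = epi absorbance | benchmarks = high control without enzyme, low control DMSO plus TDP2 | replication = each compound tested once, singlicate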
LEDGF integ inh = blocks HIV-1 LEDGF/p75-dependent DNA integration | TR-FRET IN-LEDGF/p75 DNA integration, Eu/Cy5 | inhibition, % at 3.7 µM | hit rate 0.64% among 370,000;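 active = inhibition above the screen-wide mean plus 3 SD, cut at about 13% in these data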;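 also: signal is the Cy5 over europium emission ratio at 671 and 618 nm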
IN multimer up = counter-screen for LEDGF/p75 integration inhibitors: HIV-1 integrase multimerization activators; shares compounds with LEDGF integ inh; TR-FRET HIV-1 integrase multimerization, biochemical; activation, % at 7.7 µM; hit rate 17% among 2,000; AID 1053131; in the data active = activation above about 8.9%
TR-FRET interf = TR-FRET optical interference, LEDGF/p75 integration counter-screen; shares compounds with LEDGF integ inh; TR-FRET optical interference counterscreen, HIV-1 IN multimerization; inhibition, % at 7.7 µM; 2,000 tested, under 10 active; AID 1053135;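 active = inhibition above the mean over all tested compounds plus 3 SD, which no compound reached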
LEDGF integ conf = confirmation of HIV-1 LEDGF/p75-dependent integration inhibitors; TR-FRET LEDGF/p75-dependent HIV-1 integration, biochemical; hit rate 36% among 2,000; AID 1053136; shares compounds with LEDGF integ inh; inhibition, % at 3.7 µM; in the data active = inhibition above about 14%
Numbers stand for hits; i = inactive; nt = not tested or not shown.

SMILES	UHRF1 MBD2 ctr	Rin1 Abl inh	MBD2 inh	TDP2 inh	LEDGF integ inh	IN multimer up	TR-FRET interf	LEDGF integ conf
C[C@H]1[C@@H](N)CC[C@@]23CCCN2C(=O)CCC[C@@H]13	i	nt	i	i	i	nt	nt	nt
CCOC(=O)c1cc(-c2cccs2)nn1CCC#N	i	i	i	i	i	nt	nt	nt
Cc1nn(CCCC(=O)Nc2sc3c(c2C#N)CCC3)c(C)c1[N+](=O)[O-]	i	i	i	i	18	i	i	i
C/C(=N\NC(=O)Cc1cccn1C)c1ccco1	i	i	i	i	i	nt	nt	nt
CCOc1ccc2oc(C(=O)NCC(c3ccco3)N(C)C)c(C)c2c1 (configuration not stated)	i	i	i	i	i	nt	nt	nt
C/C(=N\NC(=O)c1cc(-c2ccco2)nc2ccccc12)c1cccnc1	i	i	i	i	64	i	i	i
COC(=O)c1sccc1N/C=C(\C#N)S(=O)(=O)C(C)(C)C	i	i	i	i	79	i	i	i
O=c1oc(-c2ccccc2)cc2ccccc12	i	i	i	i	i	nt	nt	nt
O=C(Cn1cc(COc2ccc(-n3cccc3)cc2)nn1)NS(=O)(=O)c1ccccc1C(F)(F)F	i	i	i	i	27	i	i	i
CC1CCN(C(=O)CCNS(=O)(=O)c2ccc(Br)cc2)CC1	i	i	i	i	45	i	i	i
CC1(C)CC(=O)C(C(C2=C(O)CC(C)(C)CC2=O)c2ccc([N+](=O)[O-])cc2)C(=O)C1 (configuration not stated)	i	i	i	i	39.6	i	i	i
Oc1cccc(/C=N/N=C/c2cccc(O)c2O)c1O	i	i	i	i	27	i	i	73
C=CCOC(=O)c1cc(-c2ccc(/C=C3\C(=O)NC(=O)C(C#N)=C3C)o2)ccc1Cl	i	i	i	i	i	nt	nt	nt
CC(C)CCOP(=O)(c1ccc(N(C)C)cc1)C(O)c1ccccc1F (configuration not stated)	i	i	i	i	21	i	i	i
Cc1ccc(S(=O)(=O)NCC(=O)OC(C)C(=O)c2ccccc2)cc1 (configuration not stated)	i	i	i	i	22.6	i	i	i
COC(=O)c1ccc2c(=O)n(CCCCCC(=O)NCc3ccc4c(c3)OCO4)c(=O)[nH]c2c1	i	i	i	i	i	nt	nt	nt
Cc1n[nH]c(=S)n(NC(=O)CC(=O)Nn2c(=S)[nH]nc(C)c2=O)c1=O	i	i	i	i	i	nt	nt	nt
Clc1ccc(-c2nnc3n2N=C(c2ccc(-c4ccccc4)cc2)CS3)c(Cl)c1	i	nt	i	i	i	nt	nt	nt
C#CCN(C[C@@H]1[C@@H](OC(=O)NCC2CCCCC2)[C@@H](OC(=O)NCC2CCCCC2)CN(C(=O)OC(C)C)N1C(=O)OC(C)C)S(=O)(=O)c1ccc(C)cc1	i	i	i	i	i	nt	nt	nt
COc1ccc(N2CCN(S(=O)(=O)c3ccc(OC)cc3)CC2)cc1	i	i	i	i	i	nt	nt	nt
CO[C@@]12[C@@H]3N[C@@H]3CN1C1=C(C(=O)C(N)=C(C)C1=O)[C@@H]2COC(N)=O	i	i	i	i	15	i	i	i
O=C(O)c1cc(-c2ccco2)nc2ccccc12	i	i	i	i	i	nt	nt	nt
CN(C)C(=S)NC(=S)Nc1ccc2ccccc2c1	i	i	i	i	16	i	i	18
CC1=NN(c2ccccc2)C(=O)/C1=C\c1cc(C)n(-c2ccccc2)c1C	i	i	i	i	i	nt	nt	nt
O=C1CCCC2=C1C(c1ccc(Br)cc1)c1c([nH]c(=S)[nH]c1=O)N2 (configuration not stated)	i	i	i	i	i	nt	nt	nt
CCC(C(=O)Nc1ccccn1)c1ccccc1 (configuration not stated)	i	i	i	i	14.2	i	i	i
CCCn1c2ccccc2c2nnc(SCCN3CCOCC3)nc21	i	i	i	i	19.9	i	i	i
CC(=O)Nc1ccc(-c2ccnc3c2CC(C(=O)Nc2ccc(Cl)c(C(F)(F)F)c2)O3)cc1 (configuration not stated)	i	i	i	i	37	i	i	i
O=C(O)CCN1C(=O)/C(=C/c2ccc(-c3nc4ccccc4s3)o2)SC1=S	i	i	i	i	16.8	i	i	16.1
